In publication PMC11792172 (Journal of natural products, 2025):
Where two headings read alike, the source gives them in different places.

Key:
[1] = system: Na+/K+-ATPase (NKA); assay: Na+/K+-ATPase activity assay; assay type: biochemical; conditions: for effect on NKA at a high concentration: high concentration (>100 μM), Figure 3
Method in brief: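 Luminescent ADP detection read out enzyme activity by quantifying the ADP formed during the enzymatic first half-reaction. Assays were run in triplicate and were representative of three independent experiments. IC50 was obtained from dose-response curves by nonlinear regression.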

[2] = system: MDA-MB-435 melanoma cells; assay: Cytotoxicity assay; assay type: cell-based; conditions: Homo sapiens, MDA-MB-435, 72 h, read-out: IC50, inhibition of viability, MDA-MB-435
[3] = system: OVCAR3 ovarian cancer cells; assay: Cytotoxicity assay; assay type: cell-based; conditions: Homo sapiens, OVCAR-3, 72 h, read-out: IC50, inhibition of viability, OVCAR3
[4] = system: MDA-MB-231 breast cancer cells; assay: Cytotoxicity assay; assay type: cell-based; conditions: Homo sapiens, MDA-MB-231, 72 h, read-out: IC50, inhibition of viability, MDA-MB-231
[5] = system: OVCAR5 ovarian cancer cells; assay: Cytotoxicity assay; assay type: cell-based; conditions: Homo sapiens, OVCAR-5, 72 h, read-out: IC50, inhibition of viability, OVCAR5
[6] = target: Na+/K+-ATPase (NKA); conditions: read-out: IC50, inhibition of NKA activity, cited from earlier work

For CO[C@H]1C[C@H](O[C@H]2CC[C@@]3(C)[C@@H](C2)C[C@@H]2O[C@]24[C@@H]3[C@H](OC(C)=O)C(=O)[C@]2(C)[C@@H](C3=CC(=O)OC3)CC[C@]42O)O[C@@H](C)[C@@H]1OC(C)=O [1a, (−)-11,4′-di-O-acetylcryptanoside A], the “effect on NKA at a high concentration” value [1] was “activate NKA”.

Compound CC(=O)O[C@H]1C(=O)[C@@]2(C)[C@H]([C@H](OC(=O)c3ccccc3)[C@]3(O)C[C@H](OC(=O)[C@H](O)[C@@H](NC(=O)c4ccccc4)c4ccccc4)C(C)=C1C3(C)C)[C@]1(OC(C)=O)CO[C@@H]1C[C@@H]2O [Paclitaxel, paclitaxel] has an IC50 [2] of 1.9 ± 0.1 nM, an IC50 [3] of 4.9 ± 0.1 nM and an IC50 [4] of 3.8 ± 0.1 nM. The IC50 [5] was 7.3 ± 0.1 nM.

In the case of CO[C@H]1C[C@H](O[C@H]2CC[C@@]3(C)[C@@H](C2)C[C@@H]2O[C@]24[C@@H]3[C@H](O)C(=O)[C@]2(C)[C@@H](C3=CC(=O)OC3)CC[C@]42O)O[C@@H](C)[C@@H]1O [compound 1, (−)-Cryptanoside A], the IC50 ([6]; data reported previously) is given as 1200 ± 100 nM.

Work on CO[C@H]1C[C@H](O[C@H]2CC[C@@]3(C)[C@@H](C2)C[C@@H]2O[C@]24[C@@H]3[C@H](O)C(=O)[C@]2(C)[C@H](C3=CC(=O)OC3)CC[C@]42O)O[C@@H](C)[C@@H]1O [compound 2, (−)-17-epi-cryptanoside A] yielded an IC50 ([1]; read-out: IC50, inhibition of NKA activity) of over 20 µM.

For C[C@]12CC[C@H]3[C@@H](C=CC4=CC(=O)[C@H](O)C[C@@]43C)[C@@H]1CC[C@@H]2C(=O)O [compound 3, (+)-2-hydroxyandrosta-4,6-diene-3-one-17-carboxylic acid], the “effect on NKA at a high concentration” value [1] was “activate NKA”.

In the case of C[C@H]1O[C@@H](O[C@H]2[C@@H](O)C[C@H](O[C@H]3[C@@H](O)C[C@H](O[C@H]4CC[C@@]5(C)[C@H](CC[C@@H]6[C@@H]5C[C@@H](O)[C@]5(C)[C@@H](C7=CC(=O)OC7)CC[C@]65O)C4)O[C@@H]3C)O[C@@H]2C)C[C@H](O)[C@@H]1O [digoxin], the IC50 [6] is listed as 230 ± 20 nM.
